# High-throughput results from PubChem BioAssay.
# NALP1 yeast inh = inhibitors of NALP1 inflammasome in yeast; 280,000 compounds, 0.61% hits; S. cerevisiae NALP1/ASC/caspase-1 growth, X-gal OD620, 72 h; inhibition, % at 10 µM; AID 2071; in the data active = inhibition mostly above about 24%, no sharp cut-off; inactive = mostly below about 32%
# PolyA inhibitor = blocks polyadenylation in yeast reporter cells | S. cerevisiae SKY197-pL101 polyadenylation reporter, beta-gal luminescence; efflux-impaired pdr1/pdr3 knockout yeast; score 100 = 6 SD above DMSO | activity score, % at 12 µM | 300,000 compounds, 0.02% hits | AID 1875;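 active = lowest replicate activity score at least 50, where 100 means six control SD above control mean; inconclusive = lowest score under 50 but half or more replicates reach 50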;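 also: yeast exposed to compound for 9 h at 30 °C; higher score means more reporter readthrough which indicates perturbed polyadenylation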
# T cruzi repl = blocks replication of Trypanosoma cruzi; T. cruzi beta-gal in NIH3T3, luminescence, 90 h; inhibition, % (test concentration not listed); 300,000 compounds, 1.4% hits;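 active = mean inhibition across valid replicates above about 55%, limit read from the data; inconclusive = mean below that limit but half or more replicates reach it; inactive = mean below it, under half of replicates reach it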;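 also: signal also drops with host cell toxicity which is not excluded here; 0% = plate median of DMSO wells and 100% = zero luminescence signal; higher percent means less beta-gal luminescence so fewer parasites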
#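 compound dosing = single 50 nL compound addition per well in DMSO | material = NIH/3T3 host cells with β-galactosidase reporter T. cruzi | input = 5,000 host fibroblasts per well | timing = ≥90 h infection period, 3 h prior cell attachment | read-out basis = percent inhibition of parasite-derived β-gal signal | detection = GalScreen β-gal luminescence, detergent lysis, 60 min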
# NALP3 yeast inh = NALP3 inhibition in yeast. 330,000 compounds, 0.39% hits. Yeast reconstituted NLRP3/ASC/caspase-1, beta-gal luminescence, 24 h. inhibition, % at 10 µM;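 active = inhibition of 50% or more; inactive = inhibition below 50%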;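 also: plate controls were induced DMSO wells for no effect and uninduced yeast grown without galactose for full effect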
# Calb FLC = C. albicans growth modulation with fluconazole | C. albicans CaCi-2 + fluconazole, Alamar Blue growth, 48 h | growth inhibition, % (no concentration beside the values) | 300,000 compounds, 0.57% hits;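 active = growth inhibition above about 58% in most replicates, limit read from the data, passing the limit was not always enough; inconclusive = exactly half the replicates above a set limit; inactive = most replicates below a set limit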;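 also: all wells also contain fluconazole at 8 µg/ml as a sub-toxic cotreatment; 0% = median of DMSO wells and 100% = median of geldanamycin control wells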
# L major viab = inhibitors of Leishmania major promastigote growth. inhibition, % at 10 µM. 200,000 compounds, 9% hits. Leishmania major promastigotes, resazurin fluorescence viability; in the data active = inhibition above about 50%;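 also: promastigotes grown with compound for 44 hours at 28 °C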
# * hit, by the source's call; ? = inconclusive; . = not tested or not shown. This is one part of a sample in which hits are shown more often than they occur.
SMILES,NALP1 yeast inh,PolyA inhibitor,T cruzi repl,NALP3 yeast inh,Calb FLC,L major viab
COc1ccc(-n2nc([N+](=O)[O-])c(=NCCc3ccc(Cl)cc3)n2O)cc1,-5,-16,67*,3,23,26
COc1ccc(CCN(C(=O)c2cccc(F)c2)C2CC(=O)N(c3ccc(OC)cc3)C2=O)cc1 (configuration not stated),.,1,2,-3,2,72*
Cc1c(C(=O)Nc2ccc(Cl)cc2)c2ccccn2c1C(=O)c1ccc(F)cc1,5,-1,4,1,-9,2
COc1ccc(CCN(C(=O)C(F)(F)F)C(C(=O)NC2CCCC2)c2cccs2)cc1OC (configuration not stated),27,-4,12,-10,-8,59*
Cc1cccc(C(CC(=O)NCc2ccco2)c2ccccc2)c1O (configuration not stated),11,3,-9,-12,18,11
C/C(=N\Nc1nc2c(s1)CCCC2)c1ccccc1,87,-7,?,32,-3,52*
CCCOc1ccc(C(=O)Nc2nc(C)c(Cc3ccc4c(c3)OCO4)s2)cc1,33,13,33,10,9,64*
CC(=O)N1CCOCCOCCOCC1,10,13,-8,0,-4,.
CN(C(=O)CSc1nnc(-c2ccco2)o1)C1CCCCC1,6,-13,4,1,95*,-7
CCOC(=O)c1ccccc1NC(=O)Cc1ccc(S(=O)(=O)N2CCCC2)s1,.,.,.,16,.,.
C[n+]1cccc2c(Br)ccc([O-])c21,27,-12,-13,15,-4,.
Cc1ccccc1CN(C)CCc1ccccn1,8,21,-7,0,8,-3
Cc1cc(C)c(NC(=O)CO/N=C2\CCCc3nonc32)c(C)c1,22,-9,-3,27,0,-4
CCN1C(=O)/C(=C\c2nc3ccccc3c(=O)n2CC)c2ccccc21,21,-13,3,16,6,96*
O=C(COC(=O)COc1ccc(Cl)cc1)Nc1ccc2c(c1)OCCO2,.,.,.,12,.,.
O=C(O)c1ccc(Cl)c(S(=O)(=O)NCC2CCCO2)c1 (configuration not stated),-3,26,-12,-14,-6,-4
N#Cc1c(N)nc2c3c(sc(=N)c2c1N)NC(=O)CC3c1ccccc1 (configuration not stated),32,-4,-1,-4,11,8
CC1Cc2ccccc2N1CC(=O)NC(=O)NCc1ccccc1 (configuration not stated),12,.,0,15,-6,63*
CCOc1ccccc1CN(Cc1ccco1)S(=O)(=O)c1ccc(-n2cnnn2)c(OC)c1,-3,9,12,.,-5,69*
CN(C)CCCN(C(=O)c1cc2cc([N+](=O)[O-])ccc2s1)c1nc2cc3c(cc2s1)OCCO3,.,-1,63*,17,-20,.
Cc1ccc(O)c(C(CC(=O)NC(C)C)c2ccccc2)c1 (configuration not stated),-6,8,-8,-1,-9,7
Cc1cc(C)cc(NC(=S)NCCN(C2CCCCC2)C2CCCC2)c1,0,-5,22,-15,-1,63*
CCc1cccc(C)c1NC(=S)NCCc1c(C)[nH]c2ccc(C)cc12,46,-20,21,15,-14,45
COCCNCCCCSc1ccc(Cl)cc1,22,-1,10,4,-49,92*
Nc1nnc(-c2ccco2)s1,12,-3,-7,4,14,-2
SMILES,NALP1 yeast inh,PolyA inhibitor,T cruzi repl,NALP3 yeast inh,Calb FLC,L major viab
Cc1cc(C)cc(N(C(=O)c2csnn2)C(C(=O)NC(C)(C)C)c2cccnc2)c1 (configuration not stated),23*,-5,1,0,4,-5
COc1ccc(NC(=O)c2cc3c(Cl)nc4ccccc4c3s2)c(OC)c1,9,1,-15,10,9,0
CC(=O)NCCN1C(=O)C2C3c4ccccc4C(c4ccccc43)C2C1=O (configuration not stated),-2,2,0,16,-3,1
CCC(=O)N1c2ccc(S(=O)(=O)NC3CCCCC3)cc2CC1C (configuration not stated),21,16,3,3,-50,.
Clc1cccc(OCCN2CCOCC2)c1,12,19,-11,9,3,7
CCOC(=O)c1ccc(NC(=O)c2cccc(S(=O)(=O)N3c4ccccc4CC3C)c2)s1 (configuration not stated),12,6,50,2,?,99*
Cc1cc(=O)n2[nH]c(-c3ccc(C(C)(C)C)cc3)cc2n1,-1,-7,63*,-5,25,100*
Cc1cccc(-n2c(=O)[nH]c3c(C(N)=O)nc(CC(C)C)nc32)c1,13,11,5,-15,-3,50*
CCCCCC(=O)NNC(=O)c1c(O)c2ccccc2n(CC)c1=O,-12,28,-9,34,36,-2
C/C(Cn1cnc([N+](=O)[O-])n1)=N\NC(=O)c1ccc(O)cc1O,12,-4,55*,11,-18,7
COCCNC(=O)CN(C(=O)c1ccc(N2CCCC2)nc1)c1ccc(Cl)cc1,13,16,-5,16,3,.
CCN(CC)CCN(C(=O)CCS(=O)(=O)c1ccccc1)c1nc2cc3c(cc2s1)OCO3,16,-8,60*,10,8,.
O=C(NCCCN1CCN(CCCNC(=O)c2cccc([N+](=O)[O-])c2)CC1)c1cccc([N+](=O)[O-])c1,11,15,56*,12,?,32
C=CCOc1c(Br)cc(CNc2ccc(NC(=O)C(C)C)c(OC)c2)cc1OC,-9,2,43,17,40,99*
Cc1ccc(C(=O)NNc2cc(N3CCCC3)nc(N3CCCC3)n2)cc1,0,-16,81*,27,-20,100*
CCCCn1c(NCc2ccccc2O)nc2ccccc21,27,16,17,8,21,35
Cc1ccc(NC(=O)CN2CCC(NC(=O)Cc3ccccc3)CC2)c(C)c1,24,-14,-2,1,-25,70*
C=C(C)c1cccc(C(C)(C)NC(=O)Nc2ncccn2)c1,23,-5,9,12,-1,33
CCCCNC(=S)N/N=C/c1cccc(OCC)c1O,5,-1,-4,2,-3,.
CC1CC1C(=O)OCC(=O)Nc1ccc(Cl)cn1 (configuration not stated),.,.,.,9,.,.
O=C(NNC(=O)c1ccccc1O)c1ccc(-c2ccc([N+](=O)[O-])cc2)o1,.,10,5,-1,91*,.
CCn1c2ccccc2c2cc(CN3CCN(S(=O)(=O)Cc4ccccc4)CC3)ccc21,14,-19,36,7,-13,55*
OC1CCN(Cc2ccc(OCc3ccccc3)cc2)CC1,19,-14,61*,13,0,.
